Laboratory results: paper PMC4324418 (ACS Chemical Neuroscience, 2014)
Counter-ions that a name gives are not always drawn. Marks after values point to notes of the source that are not given here.

How the values were obtained:
rat M4 receptor = molecular target: T1, rat M4 receptor (Rattus norvegicus, UniProt P08485); type: cell-based
T1 sequence (P08485 1-478): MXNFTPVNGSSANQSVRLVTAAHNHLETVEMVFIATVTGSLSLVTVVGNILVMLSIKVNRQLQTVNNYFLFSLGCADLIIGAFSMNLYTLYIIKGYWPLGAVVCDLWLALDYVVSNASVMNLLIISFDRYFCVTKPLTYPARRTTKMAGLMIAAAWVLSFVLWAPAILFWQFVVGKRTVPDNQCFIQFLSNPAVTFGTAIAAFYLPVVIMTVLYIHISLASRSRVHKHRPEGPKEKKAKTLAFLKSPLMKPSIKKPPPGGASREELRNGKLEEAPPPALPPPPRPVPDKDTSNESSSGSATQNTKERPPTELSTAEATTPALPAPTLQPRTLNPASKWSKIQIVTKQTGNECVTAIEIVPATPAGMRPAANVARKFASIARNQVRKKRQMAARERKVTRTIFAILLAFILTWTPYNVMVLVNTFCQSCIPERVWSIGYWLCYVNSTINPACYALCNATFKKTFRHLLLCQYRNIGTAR

wild-type mice [1] = assay: Modified Irwin neurological test battery; type: in vivo, mouse; conditions: 1 mg/kg
M4 KO mice [2] = assay: Touchscreen pairwise visual discrimination task, M4 KO mice; type: in vivo, mouse; conditions: M4 KO
Outline: (§1)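 Mice aged 8–11 weeks were held at ~85% free-feeding weight, with water freely available. They were trained on touchscreen nosepoke discrimination (60 trials or 60 min) to ≥85% accuracy on 3 consecutive days. Next day: vehicle (10% Tween 80 IP) or test compound (3–30 mg/kg IP) 60 min pre-test, then saline or MK-801 (0.1–0.3 mg/kg IP) 30 min later. Mice were retested drug-free 24 h later. Analysis: ANOVA with Bonferroni tests.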

wild-type mice [3] = assay: MK-801-induced hyperlocomotion in wild-type mice; type: in vivo, mouse; conditions: IP
Outline: (§2)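 Wild-type and M4 KO mice were habituated 90 min in a photobeam open field. They then received vehicle (10% Tween 80 IP), followed 30 min later by saline or MK-801 IP, and activity was recorded for 120 min. Distance traveled was binned per 5 min. Totals covered t = 120 to 240 min and were analyzed by ANOVA with Bonferroni post hoc tests.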

wild-type mice [4] = assay: Touchscreen pairwise visual discrimination task, wild-type mice; type: in vivo, mouse
Outline: as §1

wild-type mice [5] = assay: Contextual fear conditioning, four-shock, MK-801-induced deficit; type: in vivo, mouse; conditions: MK-801 0.1–0.3 mg/kg prior to the four-shock conditioning trial
Outline: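 Subjects were wild-type and M4 KO mice, 8–11 weeks old, handled for 3 days and saline-injected 1 day before conditioning. Vehicle (10% Tween 80 in water, IP) or test compound (3–10 mg/kg IP) was given 30 min before saline or MK-801 (0.1–0.3 mg/kg IP). Mice entered the chamber 30 min later for a four-shock conditioning trial. Percent freezing was scored 24 h later, drug-free.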

M4 KO mice [6] = assay: MK-801-induced hyperlocomotion in M4 KO mice; type: in vivo, mouse; conditions: IP, lowest significant dose
Outline: as §2

[7] = potentiation of an EC20 concentration of ACh, CHO cells

COc1nc2sc(C(=O)NC3CC3)c(N)c2c(C)c1Cl [LY2033298]
%AChmax (rat M4 receptor; maximum response as % of the Emax of ACh): 67%
EC50 (rat M4 receptor; [7]): 646 nM
pEC50 (rat M4 receptor; [7]): 6.19 ± 0.03

O=C1CCCN1CC#CCN1CCCC1 [oxotremorine, oxotremorine sesquifumarate, reference compound]
autonomic function and somatomotor deficits (wild-type mice [1]): induced time-dependent changes in autonomic function

C[C@]12N[C@H](Cc3ccccc31)c1ccccc12 [MK-801, (5S,10R)-(+)-5-methyl-10,11-dihydro-5H-dibenzo[a,d]cyclohepten-5,10-imine maleate, reference compound]
response accuracy on the test day (M4 KO mice [2]; MK-801 alone (vehicle 91%)): 73%
correct reward collection latency (M4 KO mice [2]; vehicle + MK-801 0.30 mg/kg IP): 1.54 ± 0.15 s
correct touch latency (M4 KO mice [2]; vehicle + MK-801 0.30 mg/kg IP): 8.76 ± 2.19 s
time to complete 60 trials (M4 KO mice [2]; vehicle + MK-801 0.30 mg/kg IP): 1264 ± 280.5 ^f s
dose with significant effect on locomotor activity (wild-type mice [3]): 3 mg/kg
response accuracy on the test day (wild-type mice [4]; 0.3 mg/kg MK-801 (vehicle group 92%)): 63%
correct reward collection latency (wild-type mice [4]; vehicle + MK-801 0.10 mg/kg IP): 1.32 ± 0.15 s
correct touch latency (wild-type mice [4]; vehicle + MK-801 0.10 mg/kg IP): 2.95 ± 0.57 s
time to complete 60 trials (wild-type mice [4]; vehicle + MK-801 0.10 mg/kg IP): 1004 ± 124.3 s
correct reward collection latency (wild-type mice [4]; vehicle + MK-801 0.30 mg/kg IP): 5.58 ± 2.58 s
correct touch latency (wild-type mice [4]; vehicle + MK-801 0.30 mg/kg IP): 8.65 ± 1.99 s
time to complete 60 trials (wild-type mice [4]; vehicle + MK-801 0.30 mg/kg IP): 1118 ± 139.2 s
acquisition of contextual fear conditioning (percent freezing) (wild-type mice [5]): dose-dependently impaired
dose with significant effect on locomotor activity (M4 KO mice [6]): 0.18 mg/kg
